Converted amounts (≈) assume the structure as drawn.
Key:
Bacillus anthracis [1] = experiment: Antimicrobial activity against Bacillus anthracis infected mouse spore inhalation anthrax model assessed as bacterial load per gram of lung tissue at 30 mg/kg, ip every 12 hrs for 14 days treated 24 hrs postinfection; type: functional; settings: route intraperitoneal
Bacillus anthracis [2] = experiment: Antimicrobial activity against Bacillus anthracis infected mouse spore inhalation anthrax model assessed as bacterial load per gram of lung tissue at 30 mg/kg, ip every 12 hrs for 14 days treated 36 hrs postinfection; type: functional; settings: route intraperitoneal
Bacillus anthracis [3] = experiment: Antimicrobial activity against Bacillus anthracis infected mouse spore inhalation anthrax model assessed as bacterial load per gram of lung tissue at 30 mg/kg, ip every 12 hrs for 14 days treated 48 hrs postinfection; type: functional; settings: route intraperitoneal
Bacillus cereus [4] = experiment: Antimicrobial activity against Bacillus cereus ATCC 4342 by broth microdilution method; type: functional
Procedure, shortened: (§1)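 B. cereus ATCC 4342 went through stepwise selection for 20 cycles in cation-adjusted Mueller-Hinton broth with doubling drug dilutions. Each cycle was seeded from the previous day's 0.5× MIC wells, in two independent rounds per drug. Selectants showing a fourfold or greater MIC rise were passaged 5 days without drug. Their MICs were then read alongside the parent strain. Oritavancin assays carried 0.002% polysorbate 80 throughout.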

Bacillus cereus [5] = experiment: Antimicrobial activity against Bacillus cereus ATCC 4342 selected after 20 daily cycles of drug selection followed by 5 days of nonselective growth by broth microdilution method; type: functional; settings: ATCC 4342, 120 h; procedure, shortened: as §1
Bacillus cereus [6] = experiment: Ratio of MIC for Bacillus cereus ATCC 4342 selected after 20 daily cycles of drug selection followed by 5 days of nonselective growth to MIC for Bacillus cereus ATCC 4342; type: functional; procedure, shortened: as §1
Bacillus anthracis [7] = experiment: animal or person; settings: in Mus musculus, ip
Bacillus anthracis [8] = experiment: animal or person; settings: in Mus musculus, ip; remark: listed apart in the source
Bacillus anthracis [9] = experiment: animal or person; settings: in Mus musculus, ip; remark: listed apart in the source
Bacillus anthracis [10] = experiment: animal or person; settings: in Mus musculus, iv
Bacillus anthracis [11] = experiment: animal or person; settings: in Mus musculus, ip; remark: listed apart in the source
Bacillus anthracis [12] = experiment: Antimicrobial activity against Bacillus anthracis by broth microdilution method in presence of polysorbate-80; type: functional
Bacillus anthracis [13] = experiment: Ratio of MIC90 for Bacillus anthracis in presence of polysorbate-80 to MIC90 for Bacillus anthracis; type: functional
Bacillus anthracis [14] = experiment: Antimicrobial activity against Bacillus anthracis Ames by broth microdilution method in presence of polysorbate-80; type: functional
Bacillus anthracis [15] = experiment: Antimicrobial activity against Bacillus anthracis infected mouse spore inhalation anthrax model; type: functional; settings: inhaled or nasal
Bacillus anthracis [16] = experiment: Antimicrobial activity against Bacillus anthracis infected mouse spore inhalation anthrax model assessed as survival rate at 30 mg/kg, ip every 48 hrs for 14 days treated 24 hrs postinfection; type: functional; settings: route intraperitoneal
Bacillus anthracis [17] = experiment: Antimicrobial activity against Bacillus anthracis infected mouse spore inhalation anthrax model assessed as survival rate at 10 mg/kg, ip every 48 hrs for 14 days treated 24 hrs postinfection; type: functional; settings: route intraperitoneal
Bacillus anthracis [18] = experiment: Antimicrobial activity against Bacillus anthracis infected mouse spore inhalation anthrax model assessed as survival rate at 3 mg/kg, ip every 48 hrs for 14 days treated 24 hrs postinfection; type: functional; settings: route intraperitoneal
Bacillus anthracis [19] = experiment: Antimicrobial activity against Bacillus anthracis infected mouse spore inhalation anthrax model assessed as survival rate at 1 mg/kg, ip every 48 hrs for 14 days treated 24 hrs postinfection; type: functional; settings: route intraperitoneal
Bacillus anthracis [20] = experiment: Antimicrobial activity against Bacillus anthracis infected mouse spore inhalation anthrax model assessed as survival rate at 0.3 mg/kg, ip every 48 hrs for 14 days treated 24 hrs postinfection; type: functional; settings: route intraperitoneal
Bacillus anthracis [21] = experiment: Antimicrobial activity against Bacillus anthracis infected mouse spore inhalation anthrax model assessed as survival rate at 0.1 mg/kg, ip every 48 hrs for 14 days treated 24 hrs postinfection; type: functional; settings: route intraperitoneal
Bacillus anthracis [22] = experiment: Antimicrobial activity against Bacillus anthracis infected mouse spore inhalation anthrax model assessed as survival rate at 50 mg/kg, iv administered as single dose treated 24 hrs postinfection; type: functional
Bacillus anthracis [23] = experiment: Antimicrobial activity against Bacillus anthracis infected mouse spore inhalation anthrax model assessed as survival rate at 15 mg/kg, iv administered as single dose treated 24 hrs postinfection; type: functional
Bacillus anthracis [24] = experiment: Antimicrobial activity against Bacillus anthracis infected mouse spore inhalation anthrax model assessed as survival rate at 5 mg/kg, iv administered as single dose treated 24 hrs postinfection; type: functional
Bacillus anthracis [25] = experiment: Antimicrobial activity against Bacillus anthracis infected mouse spore inhalation anthrax model assessed as survival rate at 10 mg/kg, ip every 48 hrs for 14 days treated 36 hrs postinfection; type: functional; settings: route intraperitoneal
Bacillus anthracis [26] = experiment: Antimicrobial activity against Bacillus anthracis infected mouse spore inhalation anthrax model assessed as survival rate at 10 mg/kg, ip every 48 hrs for 14 days treated 48 hrs postinfection; type: functional; settings: route intraperitoneal
Bacillus anthracis [27] = experiment: Antimicrobial activity against Bacillus anthracis infected mouse spore inhalation anthrax model assessed as survival rate at 50 mg/kg, iv administered as single dose treated 42 hrs postinfection; type: functional
Bacillus anthracis [28] = experiment: Antimicrobial activity against Bacillus anthracis infected mouse spore inhalation anthrax model assessed as survival rate at 50 mg/kg, iv administered as single dose treated 24 hrs before infection measured on 33 days postinfection; type: functional
Bacillus anthracis [29] = experiment: Antimicrobial activity against Bacillus anthracis infected mouse spore inhalation anthrax model assessed as survival rate at 50 mg/kg, iv administered as single dose treated 7 days before infection measured on 33 days postinfection; type: functional
Bacillus anthracis [30] = experiment: Antimicrobial activity against Bacillus anthracis infected mouse spore inhalation anthrax model assessed as survival rate at 50 mg/kg, iv administered as single dose treated 14 days before infection measured on 22 days postinfection; type: functional
Bacillus anthracis [31] = experiment: Antimicrobial activity against Bacillus anthracis infected mouse spore inhalation anthrax model assessed as survival rate at 50 mg/kg, iv administered as single dose treated 28 days before infection measured on 22 days postinfection; type: functional
Bacillus anthracis [32] = experiment: Antimicrobial activity against Bacillus anthracis infected mouse spore inhalation anthrax model assessed as bacterial load per gram of lung tissue at 30 mg/kg, ip every 48 hrs for 14 days treated 24 hrs postinfection; type: functional; settings: route intraperitoneal
Bacillus anthracis [33] = experiment: Antimicrobial activity against Bacillus anthracis infected mouse spore inhalation anthrax model assessed as bacterial load per gram of lung tissue at 10 mg/kg, ip every 48 hrs for 14 days treated 24 hrs postinfection; type: functional; settings: route intraperitoneal
Bacillus anthracis [34] = experiment: Antimicrobial activity against Bacillus anthracis infected mouse spore inhalation anthrax model assessed as bacterial load per gram of lung tissue at 3 mg/kg, ip every 48 hrs for 14 days treated 24 hrs postinfection; type: functional; settings: route intraperitoneal
Bacillus anthracis [35] = experiment: Antimicrobial activity against Bacillus anthracis infected mouse spore inhalation anthrax model assessed as bacterial load per gram of lung tissue at 1 mg/kg, ip every 48 hrs for 14 days treated 24 hrs postinfection; type: functional; settings: route intraperitoneal
Bacillus anthracis [36] = experiment: Antimicrobial activity against Bacillus anthracis infected mouse spore inhalation anthrax model assessed as bacterial load per gram of lung tissue at 0.3 mg/kg, ip every 48 hrs for 14 days treated 24 hrs postinfection; type: functional; settings: route intraperitoneal
Bacillus anthracis [37] = experiment: Antimicrobial activity against Bacillus anthracis infected mouse spore inhalation anthrax model assessed as bacterial load per gram of lung tissue at 50 mg/kg, iv administered as single dose treated 24 hrs postinfection; type: functional
Bacillus anthracis [38] = experiment: Antimicrobial activity against Bacillus anthracis infected mouse spore inhalation anthrax model assessed as bacterial load per gram of lung tissue at 15 mg/kg, iv administered as single dose treated 24 hrs postinfection; type: functional
Bacillus anthracis [39] = experiment: Antimicrobial activity against Bacillus anthracis infected mouse spore inhalation anthrax model assessed as bacterial load per gram of lung tissue at 5 mg/kg, iv administered as single dose treated 24 hrs postinfection; type: functional
Bacillus anthracis [40] = experiment: Antimicrobial activity against Bacillus anthracis infected mouse spore inhalation anthrax model assessed as bacterial load per gram of lung tissue at 10 mg/kg, ip every 48 hrs for 14 days treated 36 hrs postinfection; type: functional; settings: route intraperitoneal
Bacillus anthracis [41] = experiment: Antimicrobial activity against Bacillus anthracis infected mouse spore inhalation anthrax model assessed as bacterial load per gram of lung tissue at 10 mg/kg, ip every 48 hrs for 14 days treated 48 hrs postinfection; type: functional; settings: route intraperitoneal
Bacillus anthracis [42] = experiment: Antimicrobial activity against Bacillus anthracis infected mouse spore inhalation anthrax model assessed as bacterial load per gram of lung tissue at 50 mg/kg, iv administered as single dose treated 42 hrs postinfection; type: functional
Bacillus anthracis [43] = experiment: Antimicrobial activity against Bacillus anthracis infected mouse spore inhalation anthrax model assessed as bacterial load per gram of lung tissue at 50 mg/kg, iv administered as single dose treated 24 hrs before infection; type: functional
Bacillus anthracis [44] = experiment: Antimicrobial activity against Bacillus anthracis infected mouse spore inhalation anthrax model assessed as bacterial load per gram of lung tissue at 50 mg/kg, iv administered as single dose treated 7 days before infection; type: functional
Bacillus anthracis [45] = experiment: Antimicrobial activity against Bacillus anthracis infected mouse spore inhalation anthrax model assessed as bacterial load per gram of lung tissue at 50 mg/kg, iv administered as single dose treated 14 days before infection; type: functional
Bacillus anthracis [46] = experiment: Antimicrobial activity against Bacillus anthracis infected mouse spore inhalation anthrax model assessed as bacterial load per gram of lung tissue at 50 mg/kg, iv administered as single dose treated 28 days before infection; type: functional
Mus musculus [47] = experiment: Free peak concentration in Bacillus anthracis infected mouse spore inhalation anthrax model at 32 mg/kg, iv administered as single dose; type: ADME, organism-based; set-up: dose 32 mg/kg, route intravenous; settings: in vivo
Mus musculus [48] = experiment: fAUC (0.25 to 72 hrs) in Bacillus anthracis infected mouse spore inhalation anthrax model at 32 mg/kg, iv administered as single dose; type: ADME, organism-based; set-up: dose 32 mg/kg, route intravenous; settings: in vivo
Mus musculus [49] = experiment: Free peak concentration in Bacillus anthracis infected mouse spore inhalation anthrax model at 32 mg/kg, ip administered as single dose; type: ADME, organism-based; set-up: dose 32 mg/kg, route intraperitoneal; settings: in vivo
Mus musculus [50] = experiment: fAUC (0.25 to 72 hrs) in Bacillus anthracis infected mouse spore inhalation anthrax model at 32 mg/kg, ip administered as single dose; type: ADME, organism-based; set-up: dose 32 mg/kg, route intraperitoneal; settings: in vivo
Bacillus anthracis [51] = experiment: Antimicrobial activity against Bacillus anthracis infected mouse spore inhalation anthrax model assessed as survival rate at 0.1 mg/kg, ip every 48 hrs for 14 days treated 24 hrs postinfection measured on day 3; type: functional; settings: route intraperitoneal
Mus musculus [52] = species: Mus musculus; settings: in vivo, ip, 1.2 mg/kg

O=C(O)c1cn(C2CC2)c2cc(N3CCNCC3)c(F)cc2c1=O [CIPROFLOXACIN]
log10cfu (Bacillus anthracis [1]): 1090 | log10cfu (Bacillus anthracis [2]): 2880 | log10cfu (Bacillus anthracis [3]): 3080 | MIC (Bacillus cereus [4]): 0.12 mg/L (≈ 0.362 µM) | MIC (Bacillus cereus [5]): 0.5 mg/L (≈ 1.51 µM) | Ratio (Bacillus cereus [6]): 4 | survival at 30 mg/kg (Bacillus anthracis [7]): 90% | survival at 30 mg/kg (Bacillus anthracis [8]): 70% | survival at 30 mg/kg (Bacillus anthracis [9]): 80% | survival at 30 mg/kg (Bacillus anthracis [10]): 0% | survival at 30 mg/kg (Bacillus anthracis [11]): 0%

CN[C@H](CC(C)C)C(=O)N[C@H]1C(=O)N[C@@H](CC(N)=O)C(=O)N[C@H]2C(=O)N[C@H]3C(=O)N[C@H](C(=O)N[C@H](C(=O)O)c4cc(O)cc(O)c4-c4cc3ccc4O)[C@H](O[C@H]3C[C@](C)(N)[C@@H](O)[C@H](C)O3)c3ccc(c(Cl)c3)Oc3cc2cc(c3O[C@@H]2O[C@H](CO)[C@@H](O)[C@H](O)[C@H]2O[C@H]2C[C@](C)(NCc3ccc(-c4ccc(Cl)cc4)cc3)[C@@H](O)[C@H](C)O2)Oc2ccc(cc2Cl)[C@H]1O [ORITAVANCIN]
MIC90 (Bacillus anthracis [12]): 0.12 mg/L | Ratio (Bacillus anthracis [13]): 16 | MIC (Bacillus anthracis [14]): 0.015 mg/L | ED50 (Bacillus anthracis [15]): 1.2 mg/kg | survival at 30 mg/kg (Bacillus anthracis [16]): 100% | survival at 10 mg/kg (Bacillus anthracis [17]): 100% | survival at 3 mg/kg (Bacillus anthracis [18]): 100% | survival at 1 mg/kg (Bacillus anthracis [19]): 50% | survival at 0.3 mg/kg (Bacillus anthracis [20]): 30% | survival at 0.1 mg/kg (Bacillus anthracis [21]): 0% | survival at 50 mg/kg (Bacillus anthracis [22]): 100% | survival at 15 mg/kg (Bacillus anthracis [23]): 70% | survival at 5 mg/kg (Bacillus anthracis [24]): 40% | survival at 10 mg/kg (Bacillus anthracis [25]): 90% | survival at 10 mg/kg (Bacillus anthracis [26]): 50% | survival at 50 mg/kg (Bacillus anthracis [27]): 55% | survival at 50 mg/kg (Bacillus anthracis [28]): 100% | survival at 50 mg/kg (Bacillus anthracis [29]): 90% | survival at 50 mg/kg (Bacillus anthracis [30]): 100% | survival at 50 mg/kg (Bacillus anthracis [31]): 20% | log10cfu (Bacillus anthracis [32]): 18200 | log10cfu (Bacillus anthracis [33]): 35000 | log10cfu (Bacillus anthracis [34]): 36800 | log10cfu (Bacillus anthracis [35]): 29500 | log10cfu (Bacillus anthracis [36]): 28000 | log10cfu (Bacillus anthracis [37]): 36100 | log10cfu (Bacillus anthracis [38]): 20300 | log10cfu (Bacillus anthracis [39]): 35000 | log10cfu (Bacillus anthracis [40]): 2520 | log10cfu (Bacillus anthracis [41]): 1680 | log10cfu (Bacillus anthracis [42]): 740 | log10cfu (Bacillus anthracis [43]): 1980 | log10cfu (Bacillus anthracis [44]): 63000 | log10cfu (Bacillus anthracis [45]): 65000 | log10cfu (Bacillus anthracis [46]): 51000 | Cmax_unbound (Mus musculus [47]): 17 µg/mL | fAUC (Mus musculus [48]): 61 µg·h/mL | Cmax_unbound (Mus musculus [49]): 6.1 µg/mL | fAUC (Mus musculus [50]): 54 µg·h/mL | MIC (Bacillus cereus [4]): 0.004 mg/L (≈ 0.00223 µM) | MIC (Bacillus cereus [5]): 0.008 mg/L (≈ 0.00446 µM) | Ratio (Bacillus cereus [6]): 1 | Activity (Bacillus anthracis [51]): 100% | fAUC (Mus musculus [52]): 1.9 µg·h/mL

From ChEMBL document CHEMBL1687708, “Efficacy of oritavancin in a murine model of Bacillus anthracis spore inhalation anthrax” (Antimicrob Agents Chemother, 2008)
